Reference: the RNAGym collection of RNA variant scans (doi:10.1126/science.aae0568)
This sample holds only a part of the variants without activity.

B1: tRNA (parent)
chain: GUUCCGUUGGCGUAAUGGUAACGCGUCUCCCUCCUAAGGAGAAGACUGCGGGUUCGAGUCCCGUACGGAACG

Variants of: B1
Assay: yeast fitness relative to wild type (ratio to wild type); higher = fitter; tRNA-Arg(CCU), competitive growth, 37 C, YPD
Outline: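 Variants of the tRNA-Arg(CCU) gene, chemically synthesised with a 3% per-site mutation rate at 69 sites, were placed at the native genomic locus in Saccharomyces cerevisiae. The pooled strains were competed in YPD at 37°C for 24 hours in six parallel replicates. Gene amplicons from the start population and from each end population were read by 100-nucleotide paired-end sequencing. Darwinian fitness relative to wild type came from changes in genotype frequencies; genotypes needed ≥ 100 starting reads, and estimates < 0.5 were set to 0.5.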

Variant | yeast fitness
G12C U54G | 0.657
U13A A20U C24U A37G U59G | ≤ 0.5
G12C C30U G56A | 0.54
U13A A20C C33A G39A | ≤ 0.5
G12C C33G A37G A40C C49G G67C | 0.539
G12C C34A G44C | ≤ 0.5
U13A A57C C66G | ≤ 0.5
G12C C24G C30A A43C C60U C62A | ≤ 0.5
G12C U16A C27G A36G C46U C61U C62A G68A | ≤ 0.5
G12C U53A C61U C62A | ≤ 0.5
U13A C30G C31U C33G | ≤ 0.5
G12C G39A G68C | ≤ 0.5
U13A A21U C22G U32C A42C G48C C55G | ≤ 0.5
U13A A40U G52U C55G | ≤ 0.5
G12C C33A G51C C62G | ≤ 0.5
G12U A36G G63A A69U | 0.604
U13A C22G C31G | 0.547
G12C U19A A42C G50C G56C | ≤ 0.5
G12C U28G A37G G41A G48A G67C | ≤ 0.5
U13A A40U | 0.99
G12C C30G A45U A69U | ≤ 0.5
G12C U16C | 0.771
U13A C27U C66U | 0.787
G12C C24G U53C C60G | ≤ 0.5

Variant | yeast fitness
U13A A40G A42G | ≤ 0.5
U13A C30U G38C C49A | ≤ 0.5
U13A A15C C33G C49U U64A | ≤ 0.5
G12C C33G C34U A36C A43G G52A G58C U64G A65G | ≤ 0.5
U13A A21C U54G | 0.557
G12C G63A | 0.81
G12C G18C G41A A43G G48A | ≤ 0.5
G12C U26C | 0.859
G12C G17A A20U C34A G41C | ≤ 0.5
G12C C29A A45U C62U | ≤ 0.5
G12C G25A A43C | 0.639
G12C U13G C33U C55U G56A | ≤ 0.5
U13A A15U G17C C61A | ≤ 0.5
G12C C22U C27A C49U | ≤ 0.5
U13A C29G G48C | ≤ 0.5
G12C U19G G25A U59A U64A | 0.623
U13A C22G C24G A36U A40C | 0.58
U13A A57G | 0.792
G12C G56C G58C | ≤ 0.5
G12C U32G | 0.689
G12C U32C G41C A57G | ≤ 0.5
G12C G41C | 0.748
U13A A40C A70U | ≤ 0.5
G12C U26A C33A C34G | 0.55

Variant | yeast fitness
U13A A21C C33U G52A A57G G67U | ≤ 0.5
G12C U35G | 0.677
G12C U35A | 0.774
G12C U35C | 0.691
G12C C61U | 0.746
G12C C61G | 0.635
U13A A21C G44A | ≤ 0.5
G12C U53C C60G G63U | 0.691
U13A A20U C27U A42G | ≤ 0.5
U13A A14C C22A G48C G67U | ≤ 0.5
U13A A45G G50C C60A A69C | 0.821
U13A A14C C22A G48C | 0.546
G12C U19G G25A C49U U59A U64A | ≤ 0.5
G12C C30G A42U | ≤ 0.5
U13A C27U G44C | 0.637
U13A C22G U32C A42C G48C C55G | ≤ 0.5
U13A C22G C24G A36U A40C G51C | 0.548
U13A A14U C22G A37G | 0.631
U13A A15G C27U | 0.601
U13A A15G C27G | ≤ 0.5
G12C C61A C62A | ≤ 0.5
G12C U13C A20C C29G | ≤ 0.5
U13A A15G C61U | 0.564
G12C C27A C31G G52C | ≤ 0.5

Variant | yeast fitness
G12C U26A C33A C34G A69C | ≤ 0.5
G12C G50A U54A | ≤ 0.5
U13A C29U A40C | 0.54
G12C C30G A45U C46A | 0.608
G12C C27G U32C A37G | ≤ 0.5
G12C G23C | 0.588
U13A C24U | 0.795
U13A C24A | 0.624
G12C C22U | 0.955
G12C C22G | 1.03
G12C G39A A70G | 0.537
U13A A43C A57C | ≤ 0.5
G12C C33G A36G G44C | ≤ 0.5
U13A C30U C55G G58C G63C C66U | ≤ 0.5
U13A A20U C27U A42G U54C | ≤ 0.5
U13A A14G C30G | ≤ 0.5
G12C G17C C22A G58A | ≤ 0.5
U13A A20G A21G A65C | ≤ 0.5
G12C U28G | 0.696
U13A A65U A69C | ≤ 0.5
G12C C24A | 0.685
U13A A21U G58C G68C | 0.857
U13A C30U C34U A42G G63A | ≤ 0.5
U13A C27G U32C A45G U64A | ≤ 0.5

Variant | yeast fitness
G12C U28A A37G G38A A45U A70G | ≤ 0.5
G12C C24G A37C | ≤ 0.5
G12C C24A C55U | ≤ 0.5
G12C U28C C49U U59A | ≤ 0.5
G12C G17A C49A G56A | ≤ 0.5
G12U | 1.04
G12C U13A A36U | 0.626
G12C C24U C55U | 0.564
G12C C31G C33G U35C | 0.515
G12C G67A A69G | 0.534
G12C G67A A69C | ≤ 0.5
U13A C24A C60U | ≤ 0.5
U13A A43G U53G | ≤ 0.5
G12C C33G A37G A40C C49G | ≤ 0.5
U13A C22G C24G A36U A40C A45G C66A | ≤ 0.5
U13A A37C A43U G50C A57G | ≤ 0.5
G12C C22G G23A A37C A43C | 0.534
U13A C27G A42U A69U | 0.687
G12C G52C C66U | ≤ 0.5
G12C G48C G52C | ≤ 0.5
G12C C61U C66G | ≤ 0.5
G12C U16A G23C C29A C60A | ≤ 0.5
U13A C24A G51A C61A A69U | ≤ 0.5
G12C C30G | 0.666

Variant | yeast fitness
G12C C30U | 0.694
G12C C30A | 0.786
G12C C62U A70U | 0.606
U13A A20G A36C G41C C61U | 0.62
U13A A15G C29A C61G | ≤ 0.5
G12C G39A A42C | ≤ 0.5
U13A C24U C30A C60U | ≤ 0.5
U13A A21G A57U | 0.597
G12C U26C A43C U54C | ≤ 0.5
U13A C22G C29G A40U U54C C61G | ≤ 0.5
U13A A20U C31G C34U G67U | ≤ 0.5
U13A A15C A45G C55U C61G | ≤ 0.5
U13A A21U C22G C31A | 0.701
G12C C60G | 0.641
G12C C60U | 0.726
U13A C30A A69C | 0.656
G12C G38C | 0.54
G12C U19A C27G G44C | ≤ 0.5
G12U G44C | 0.766
U13A A57G A69C | 0.503
G12C C27U C33A A45C U54A C62U | ≤ 0.5
G12C U16A U26A G67U | ≤ 0.5
G12C U28A G51A A57U C62U | 0.594
U13A A14G | 0.843

Variant | yeast fitness
U13A A42C A70U | 0.671
U13A A40G A43C G50A G67C | ≤ 0.5
U13A A45C C60A | ≤ 0.5
G12C G18C G58C | ≤ 0.5
U13A C27G A45C | 0.743
U13A C27G U28A A65U A70U | 0.543
U13A C27G A40G G41C | 0.741
G12C U35C A37G G38A A45U A70G | ≤ 0.5
G12U A36G A65C | 0.561
G12C U13A G50A | ≤ 0.5
U13A A20G C24U U35C G58C | 0.632
G12C C33G C34U A36C A43G G52C C60U | 0.608
U13A A14C G18A G44A C66G | ≤ 0.5
U13A A42C C62A | 0.57
G12U A37G C66U | 0.614
G12C C24G C49G | ≤ 0.5
G12C U64C | 0.916
G12C G18C C55U C60G | ≤ 0.5
U13A A45C | 0.902
U13A C29U A42U | 0.568
U13A C24G G25A G39C A40C G51C | 0.745
U13A A65G | 1.04
U13A A65C | 0.79
